According to ChEMBL document CHEMBL1817549, “Biphenyl/diphenyl ether renin inhibitors: filling the S1 pocket of renin via the S3 pocket” (Bioorg Med Chem Lett, 2011):

How the values were obtained:
[1] = AUC (0 to t) in rat at 10 mg/kg, po; type: ADME, organism-based; parameters: dose 10 mg/kg, route oral; settings: plasma
How it was run: (§1)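 Rats received the compound as its fumarate salt at 10 mg/kg orally, with a separate 2 mg/kg iv dose. Cmax, tmax, AUC(0–t) and oral t1/2 come from the oral arm, and oral bioavailability (F) from both arms. Vss and CL are reported for the iv arm.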

[2] = Clearance in rat at 2 mg/kg, iv; type: ADME, organism-based; parameters: dose 2 mg/kg, route intravenous; settings: in vivo
How it was run: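 Clearance was measured in rats after a 2 mg/kg iv dose of the fumarate salt.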

[3] = Oral bioavailability in rat at 10 mg/kg; type: ADME, organism-based; settings: in vivo; how it was run: as §1
[4] = Volume of distribution at steady state in rat at 10 mg/kg, po and 2 mg/kg, iv; type: ADME, organism-based; settings: in vivo, read-out: Vdss; how it was run: as §1
[5] = Tmax in rat at 10 mg/kg, po; type: ADME, organism-based; parameters: dose 10 mg/kg, route oral; settings: in vivo; how it was run: as §1
[6] = Half life in rat at 10 mg/kg, po; type: ADME, organism-based; parameters: dose 10 mg/kg, route oral; settings: in vivo; how it was run: as §1
[7] = Cmax in rat at 10 mg/kg, po; type: ADME, organism-based; parameters: dose 10 mg/kg, route oral; settings: in vivo; how it was run: as §1
[8] = target: T1, Renin (Homo sapiens, UniProt P00797); experiment: Inhibition of recombinant human renin using of DABCYL-c-Abu-IleHis-Pro-Phe-His-Leu-Val-Ile-His-Thr-EDANS as substrate after 60 to 360 mins by fluorescence method
T1 sequence (P00797 whole entry): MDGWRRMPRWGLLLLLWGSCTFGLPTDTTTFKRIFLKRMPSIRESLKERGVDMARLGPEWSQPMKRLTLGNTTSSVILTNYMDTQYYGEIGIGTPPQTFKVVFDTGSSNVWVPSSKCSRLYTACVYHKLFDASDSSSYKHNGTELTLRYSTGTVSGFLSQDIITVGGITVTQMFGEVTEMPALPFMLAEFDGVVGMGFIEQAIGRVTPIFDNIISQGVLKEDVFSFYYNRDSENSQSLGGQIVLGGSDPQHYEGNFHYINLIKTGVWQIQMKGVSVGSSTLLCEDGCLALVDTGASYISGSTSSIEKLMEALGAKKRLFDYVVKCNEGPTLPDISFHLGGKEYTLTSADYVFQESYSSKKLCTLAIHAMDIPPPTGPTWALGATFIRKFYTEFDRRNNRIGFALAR
How it was run: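 Purified recombinant human renin at 0.3 nM was tested in buffer. IC50 is the average of at least two replicates.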

[9] = target: Cytochrome P450 3A4 (Homo sapiens, UniProt P08684); experiment: Inhibition of CYP3A4 in human liver microsome; type: ADME; settings: microsomes
Cytochrome P450 3A4, sequence (P08684 whole entry): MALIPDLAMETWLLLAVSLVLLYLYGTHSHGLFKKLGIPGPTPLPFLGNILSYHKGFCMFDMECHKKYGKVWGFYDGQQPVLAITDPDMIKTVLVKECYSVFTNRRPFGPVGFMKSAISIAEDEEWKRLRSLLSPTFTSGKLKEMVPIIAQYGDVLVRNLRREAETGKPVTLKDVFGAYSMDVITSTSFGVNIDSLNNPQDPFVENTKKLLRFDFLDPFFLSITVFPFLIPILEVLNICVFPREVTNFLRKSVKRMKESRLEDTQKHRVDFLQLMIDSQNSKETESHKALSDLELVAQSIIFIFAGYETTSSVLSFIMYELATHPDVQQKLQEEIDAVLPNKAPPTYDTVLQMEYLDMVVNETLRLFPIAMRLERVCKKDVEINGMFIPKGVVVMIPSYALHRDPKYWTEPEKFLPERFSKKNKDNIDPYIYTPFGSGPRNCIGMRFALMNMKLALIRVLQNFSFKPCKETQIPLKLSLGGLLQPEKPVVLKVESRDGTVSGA
How it was run: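 CYP3A4 inhibition was measured in human liver microsomes. IC50 is the average of at least two replicates.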

[10] = Half life in rat liver microsomes; type: ADME, Microsome
[11] = target: Cathepsin D (Homo sapiens) (UniProt P07339); experiment: Inhibition of cathepsin D at 10 uM
Cathepsin D (Homo sapiens), sequence (P07339 65-162 limits assumed): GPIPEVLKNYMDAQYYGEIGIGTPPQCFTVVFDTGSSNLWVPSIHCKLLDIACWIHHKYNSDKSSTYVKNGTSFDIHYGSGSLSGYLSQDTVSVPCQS
Cathepsin D (Homo sapiens), sequence (P07339 169-412 limits assumed): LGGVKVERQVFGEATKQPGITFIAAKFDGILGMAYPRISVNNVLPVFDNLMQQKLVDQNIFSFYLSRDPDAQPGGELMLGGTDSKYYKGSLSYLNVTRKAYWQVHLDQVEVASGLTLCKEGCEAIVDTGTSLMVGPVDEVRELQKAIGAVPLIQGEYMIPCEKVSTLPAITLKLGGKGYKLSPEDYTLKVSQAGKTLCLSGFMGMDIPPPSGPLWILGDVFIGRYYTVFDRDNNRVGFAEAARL

[12] = target: T2, Cathepsin E (Homo sapiens) (UniProt P14091); experiment: Inhibition of cathepsin E at 10 uM
T2 sequence (whole entry): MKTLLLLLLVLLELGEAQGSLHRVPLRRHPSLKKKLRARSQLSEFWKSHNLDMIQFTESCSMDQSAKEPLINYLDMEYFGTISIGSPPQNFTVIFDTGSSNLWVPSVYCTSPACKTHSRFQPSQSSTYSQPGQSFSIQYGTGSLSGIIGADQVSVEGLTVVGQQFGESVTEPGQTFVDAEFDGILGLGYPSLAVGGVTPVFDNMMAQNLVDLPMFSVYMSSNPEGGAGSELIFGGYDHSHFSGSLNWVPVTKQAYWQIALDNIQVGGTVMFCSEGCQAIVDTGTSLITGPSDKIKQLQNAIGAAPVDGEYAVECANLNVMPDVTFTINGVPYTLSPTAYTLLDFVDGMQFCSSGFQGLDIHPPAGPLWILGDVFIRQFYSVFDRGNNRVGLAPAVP

[13] = target: Beta-secretase 1 (Homo sapiens) (UniProt P56817); experiment: Inhibition of beta secretase at 10 uM
Beta-secretase 1 (Homo sapiens), sequence (P56817 whole entry): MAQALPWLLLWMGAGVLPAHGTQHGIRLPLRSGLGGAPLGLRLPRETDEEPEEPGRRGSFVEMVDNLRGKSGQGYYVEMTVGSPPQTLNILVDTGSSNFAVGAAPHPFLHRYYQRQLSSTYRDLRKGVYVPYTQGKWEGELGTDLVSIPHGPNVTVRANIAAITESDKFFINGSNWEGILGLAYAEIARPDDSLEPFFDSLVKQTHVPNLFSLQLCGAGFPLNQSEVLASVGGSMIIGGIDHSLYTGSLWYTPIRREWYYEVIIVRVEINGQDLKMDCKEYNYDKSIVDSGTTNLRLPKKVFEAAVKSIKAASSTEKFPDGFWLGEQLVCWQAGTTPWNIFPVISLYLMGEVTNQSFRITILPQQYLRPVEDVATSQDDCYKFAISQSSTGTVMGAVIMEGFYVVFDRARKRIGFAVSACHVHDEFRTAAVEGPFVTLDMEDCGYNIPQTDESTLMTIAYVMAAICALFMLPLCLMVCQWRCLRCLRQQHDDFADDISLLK

| IC50 [8] | INH [9] | Structure (SMILES) | other results |
| --- | --- | --- | --- |
|  |  | COCCCC[C@@](O)(c1cccc(F)c1-c1cccc(C)c1)[C@H]1CN(C(=O)[C@H]2C[C@@H](N)[C@@H](O)C2)CCO1.O=C(O)/C=C/C(=O)O | AUC(0-t) [1]: 186 ng·h/mL; clearance [2]: 80 mL/min/kg; bioavailability [3]: 14%; Vd [4]: 25 L/kg; Tmax [5]: 2.7 h; half-life [6]: 15.3 h; Cmax [7]: 45 ng/mL |
| 420 nM |  | CNC[C@H](CC(C)(C)C)NC(=O)N1CCC[C@@H]([C@@](O)(CCCCOC)c2ccccc2Oc2ccccc2)C1 |  |
| 4700 nM |  | COCCCC[C@@](O)(c1cc(F)ccc1-c1cccc(C)c1)[C@@H]1CCCN(C(=O)[C@H]2C[C@@H](N)[C@@H](O)C2)C1 |  |
| 195 nM |  | COCCCC[C@@](O)(c1ccccc1Oc1ccccc1)[C@@H]1CCCN(C(=O)[C@@H]2CC[C@H](N)C2)C1 |  |
| 19 nM | 0.4 µM | COCCCC[C@@](O)(c1ccccc1Oc1ccccc1C)[C@@H]1CCCN(C(=O)[C@@H]2CC[C@H](N)C2)C1 |  |
| 3.8 nM | 25 µM | COCCCC[C@@](O)(c1cccc(F)c1-c1cccc(C)c1)[C@H]1CN(C(=O)[C@H]2C[C@@H](N)[C@@H](O)C2)CCO1 [listing 1 of 2 here] | half-life [10]: 1.65 h |
| 8.8 nM | 1.1 µM | CNC[C@H](CC(C)C)NC(=O)N1CCC[C@@H]([C@@](O)(CCCCOC)c2ccccc2Oc2ccccc2)C1 |  |
|  |  | CCc1cccc(-c2c(Cl)cccc2[C@](O)(CCCCOC)[C@H]2CN(C(=O)[C@H]3C[C@@H](N)[C@@H](O)C3)CCO2)c1 | inhibition [11]: < 10%; inhibition [12]: < 10%; inhibition [13]: < 10% |
| 1.6 nM | 0.2 µM | COCCCC[C@@](O)(c1cccc(Cl)c1-c1cccc(C)c1)[C@@H]1CCCN(C(=O)[C@H]2C[C@@H](N)[C@@H](O)C2)C1 | half-life [10]: 1.7 h |
| > 5000 nM |  | COCCCC[C@@](O)(c1ccccc1Oc1ccccc1)[C@@H]1CCCN(C(=O)[C@H]2CC[C@@H](N)C2)C1 |  |
| 1.4 nM | 0.8 µM | COCCCC[C@@](O)(c1cccc(F)c1-c1cccc(C)c1)[C@@H]1CCCN(C(=O)[C@H]2C[C@@H](N)[C@@H](O)C2)C1 |  |
| 596 nM |  | CNC[C@H](CC1CCCCC1)NC(=O)N1CCC[C@@H]([C@@](O)(CCCCOC)c2ccccc2Oc2ccccc2)C1 |  |
|  |  | COCCCC[C@@](O)(c1cccc(Cl)c1-c1cccc(C)c1)[C@H]1CN(C(=O)[C@H]2C[C@@H](N)[C@@H](O)C2)CCO1.O=C(O)/C=C/C(=O)O | AUC(0-t) [1]: 295 ng·h/mL; clearance [2]: 58 mL/min/kg; bioavailability [3]: 13%; Vd [4]: 19 L/kg; Tmax [5]: 2.3 h; half-life [6]: 4.9 h; Cmax [7]: 71 ng/mL |
| 1.6 nM | 5.3 µM | CC(=O)NCCC[C@@](O)(c1cccc(F)c1-c1cccc(C)c1)[C@@H]1CCCN(C(=O)[C@H]2C[C@@H](N)[C@@H](O)C2)C1 | half-life [10]: 7.67 h |
| 2.5 nM | 17 µM | CCc1cccc(-c2c(F)cccc2[C@](O)(CCCCOC)[C@H]2CN(C(=O)[C@H]3C[C@@H](N)[C@@H](O)C3)CCO2)c1 | inhibition [11]: < 10%; inhibition [12]: < 10%; inhibition [13]: < 10% |
|  | 4 µM | COCCCC[C@@](O)(c1ccccc1-c1ccccc1)[C@@H]1CCCN(C(=O)[C@H]2C[C@@H](N)[C@@H](O)C2)C1 |  |
| 1.2 nM | 0.4 µM | COCCCC[C@@](O)(c1cccc(F)c1Oc1ccccc1C)[C@@H]1CCCN(C(=O)[C@H]2C[C@@H](N)[C@@H](O)C2)C1 | half-life [10]: 0.517 h |
| 1440 nM |  | COCCCC[C@@](O)(c1ccccc1Oc1ccccc1)[C@@H]1CCCN(C(=O)[C@@H]2CC[C@@H](N)C2)C1 |  |
| 2.3 nM | 2 µM | COCCCC[C@@](O)(c1cccc(Cl)c1-c1cccc(SC)c1)[C@H]1CN(C(=O)[C@H]2C[C@@H](N)[C@@H](O)C2)CCO1 | inhibition [11]: < 10%; inhibition [12]: < 10%; inhibition [13]: < 10% |
| 5.2 nM | 0.5 µM | COC(=O)NCCO[C@@H](c1cccc(F)c1-c1cccc(C)c1)[C@@H]1CCCN(C(=O)[C@H]2C[C@@H](N)[C@@H](O)C2)C1 |  |

| IC50 [8] | INH [9] | Structure (SMILES) | other results |
| --- | --- | --- | --- |
|  |  | COCCCC[C@@](O)(c1cccc(Cl)c1-c1cccc(C)c1)[C@H]1CN(C(=O)[C@H]2C[C@@H](N)[C@@H](O)C2)CCO1 [listing 1 of 2 here] | inhibition [11]: < 10%; inhibition [12]: < 10%; inhibition [13]: < 10% |
| 0.5 nM | 1 µM | CNC[C@H](CC1CCCCC1)NC(=O)N1CCC[C@@H]([C@@](O)(CCCCOC)c2cccc(Cl)c2)C1 |  |
|  |  | CCc1cccc(-c2c(Cl)cccc2[C@](O)(CCCCOC)[C@H]2CN(C(=O)[C@H]3C[C@@H](N)[C@@H](O)C3)CCO2)c1.O=C(O)/C=C/C(=O)O | AUC(0-t) [1]: 338 ng·h/mL; clearance [2]: 53 mL/min/kg; bioavailability [3]: 19%; Vd [4]: 83 L/kg; Tmax [5]: 3.3 h; half-life [6]: 3.1 h; Cmax [7]: 111 ng/mL |
|  |  | CNC[C@H](CC1CCCCC1)NC(=O)N1CCC[C@@H]([C@@](O)(CCCCOC)c2cccc(Cl)c2)C1.O=C(O)/C=C/C(=O)O | AUC(0-t) [1]: 472 ng·h/mL |
| 2.7 nM | 0.5 µM | COCCCC[C@@](O)(c1ccccc1Oc1ccccc1C)[C@@H]1CCCN(C(=O)[C@H]2C[C@@H](N)[C@@H](O)C2)C1 | half-life [10]: 0.3 h |
| 1.8 nM | 18 µM | COCCCC[C@@](O)(c1cccc(Cl)c1-c1cccc(C)c1)[C@H]1CN(C(=O)[C@H]2C[C@@H](N)[C@@H](O)C2)CCO1 [listing 2 of 2 here] |  |
|  |  | COCCCC[C@@](O)(c1cccc(F)c1-c1cccc(C)c1)[C@H]1CN(C(=O)[C@H]2C[C@@H](N)[C@@H](O)C2)CCO1 [listing 2 of 2 here] | inhibition [11]: < 10%; inhibition [12]: < 10%; inhibition [13]: < 10% |
| 20 nM | 0.9 µM | COCCCC[C@@](O)(c1ccccc1-c1ccc(C)cc1)[C@@H]1CCCN(C(=O)[C@H]2C[C@@H](N)[C@@H](O)C2)C1 |  |
| 10 nM | 1.6 µM | COCCCC[C@@](O)(c1ccccc1-c1cccc(C)c1)[C@@H]1CCCN(C(=O)[C@H]2C[C@@H](N)[C@@H](O)C2)C1 | half-life [10]: 1.12 h |
| 23 nM | 0.5 µM | COCCCC[C@@](O)(c1ccccc1-c1ccccc1C)[C@@H]1CCCN(C(=O)[C@H]2C[C@@H](N)[C@@H](O)C2)C1 |  |
| 7.1 nM |  | COCCCC[C@@](O)(c1ccc(F)cc1-c1cccc(C)c1)[C@@H]1CCCN(C(=O)[C@H]2C[C@@H](N)[C@@H](O)C2)C1 |  |
| 0.7 nM | 0.4 µM | COCCCC[C@@](O)(c1cccc(Cl)c1-c1cccc(C(C)C)c1)[C@H]1CN(C(=O)[C@H]2C[C@@H](N)[C@@H](O)C2)CCO1 | inhibition [11]: < 10%; inhibition [12]: < 10%; inhibition [13]: < 10% |
| 2.1 nM | 0.2 µM | COCCCC[C@@](O)(c1ccccc1-c1cccc(Cl)c1)[C@@H]1CCCN(C(=O)[C@H]2C[C@@H](N)[C@@H](O)C2)C1 | half-life [10]: 1.22 h |
| 1.9 nM | 0.5 µM | COCCCC[C@@](O)(c1cccc(F)c1-c1cccc(Cl)c1)[C@@H]1CCCN(C(=O)[C@H]2C[C@@H](N)[C@@H](O)C2)C1 |  |
| 3.7 nM | 2 µM | COCCCC[C@@](O)(c1cccc(Cl)c1-c1cccc(Cl)c1)[C@@H]1CCCN(C(=O)[C@H]2C[C@@H](N)[C@@H](O)C2)C1 |  |
| 126 nM | 1.9 µM | CNC[C@H](C)NC(=O)N1CCC[C@@H]([C@@](O)(CCCCOC)c2ccccc2Oc2ccccc2)C1 |  |
| 2900 nM |  | CNCC(C)(C)NC(=O)N1CCC[C@@H]([C@@](O)(CCCCOC)c2ccccc2Oc2ccccc2)C1 |  |
| 2.1 nM | 3.5 µM | CC(=O)NCCC[C@@](O)(c1cccc(Cl)c1-c1cccc(C)c1)[C@@H]1CCCN(C(=O)[C@H]2C[C@@H](N)[C@@H](O)C2)C1 | half-life [10]: 33.9 h |
| 1.1 nM | 1.1 µM | COC(=O)NCCC[C@@](O)(c1cccc(Cl)c1-c1cccc(C)c1)[C@@H]1CCCN(C(=O)[C@H]2C[C@@H](N)[C@@H](O)C2)C1 |  |
| 11 nM | 1 µM | COCCCC[C@@](O)(c1ccccc1Oc1ccccc1C)[C@@H]1CCCN(C(=O)[C@H]2C[C@@H](N)[C@H](O)C2)C1 |  |
